Measured values from ChEMBL document CHEMBL4002610, “Design, synthesis and biological activity evaluation of novel 2,6-difluorobenzamide derivatives through FtsZ inhibition” (2017).
Converted amounts (≈) assume the structure as drawn. The source made the active and inactive calls. No cut-off for these calls is given here.

Tests used:
Staphylococcus aureus [1] = assay: Antibacterial activity against Staphylococcus aureus ATCC 25923 after 24 hrs by broth microdilution method; type: functional; settings: ATCC 25923, 24 h
Summary of the method: (§1)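 MIC by standard broth microdilution per NCCLS guidance. Strain panel: B. subtilis ATCC9372 and S. aureus ATCC25923 as standard susceptible strains, S. aureus ATCC29213 as […], S. pyogenes PS as penicillin-susceptible, S. pneumoniae ATCC49619 as standard susceptible, alongside Gram-negative strains.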

Escherichia coli = assay: Antibacterial activity against Escherichia coli ATCC 25922 after 24 hrs by broth microdilution method; type: functional; settings: ATCC 25922, 24 h; summary of the method: as §1
Bacillus subtilis [2] = assay: Antibacterial activity against Bacillus subtilis ATCC 9372 after 24 hrs by broth microdilution method; type: functional; settings: ATCC 9372, 24 h; summary of the method: as §1
Bacillus subtilis [3] = assay: Inhibition of FtsZ in Bacillus subtilis ATCC 9372 assessed as decrease in cell division by measuring cell morphology at 2048 to 4096 ug/ml after 5 hrs by phase-contrast light microscopy
[4] = biological target: T1, Cell division protein FtsZ (Staphylococcus aureus) (UniProt P0A031); assay: Inhibition of FtsZ in Staphylococcus aureus ATCC 25923 assessed as decrease in cell division by measuring cell morphology at 2048 to 4096 ug/ml after 5 hrs by phase-contrast light microscopy
T1 sequence (whole entry): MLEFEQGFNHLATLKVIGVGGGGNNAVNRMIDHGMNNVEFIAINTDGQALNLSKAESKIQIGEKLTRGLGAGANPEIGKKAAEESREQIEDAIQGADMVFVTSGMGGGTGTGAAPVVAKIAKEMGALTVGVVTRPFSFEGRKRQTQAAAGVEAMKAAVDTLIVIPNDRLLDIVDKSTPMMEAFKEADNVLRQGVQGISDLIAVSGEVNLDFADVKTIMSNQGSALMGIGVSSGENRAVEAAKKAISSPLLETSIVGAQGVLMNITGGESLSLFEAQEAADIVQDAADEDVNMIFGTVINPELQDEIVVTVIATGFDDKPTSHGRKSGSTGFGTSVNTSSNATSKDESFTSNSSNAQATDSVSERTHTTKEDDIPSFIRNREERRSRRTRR

Staphylococcus aureus [5] = assay: Antibacterial activity against penicillin-resistant Staphylococcus aureus clinical isolate after 24 hrs by broth microdilution method; type: functional
Staphylococcus aureus [6] = assay: Antibacterial activity against Staphylococcus aureus ATCC 29213 after 24 hrs by broth microdilution method; type: functional; settings: ATCC 29213, 24 h; summary of the method: as §1
[7] = system: Escherichia coli ATCC 25922; assay: Inhibition of FtsZ in Escherichia coli ATCC 25922 assessed as decrease in cell division by measuring lowest compound concentration at which bacterial filamentation is observed after 5 hrs by phase-contrast light microscopy
Summary of the method: (§2)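 Cell division inhibition scored by cell morphology under phase-contrast light microscopy. B. subtilis ATCC9372, E. coli ATCC25922 and S. aureus ATCC25923 were exposed to compound. The lowest concentration giving filamentation (B. subtilis, E. coli) or ballooning (S. aureus) was recorded as the cell division inhibitory concentration.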

Pseudomonas aeruginosa = assay: Antibacterial activity against Pseudomonas aeruginosa ATCC 27853 after 24 hrs by broth microdilution method; type: functional; settings: ATCC 27853, 24 h; summary of the method: as §1
Streptococcus pneumoniae = assay: Antibacterial activity against Streptococcus pneumoniae ATCC 49619 after 24 hrs by broth microdilution method; type: functional; settings: ATCC 49619, 24 h; summary of the method: as §1
Streptococcus pyogenes = assay: Antibacterial activity against penicillin-susceptible Streptococcus pyogenes after 24 hrs by broth microdilution method; type: functional; summary of the method: as §1
[8] = biological target: T1, Cell division protein FtsZ (Staphylococcus aureus); assay: Inhibition of FtsZ in Staphylococcus aureus ATCC 25923 assessed as decrease in cell division by measuring lowest compound concentration at which bacterial ballooning is observed after 5 hrs by phase-contrast light microscopy; summary of the method: as §2
Bacillus subtilis [9] = assay: Inhibition of FtsZ in Bacillus subtilis ATCC 9372 assessed as decrease in cell division by measuring lowest compound concentration at which bacterial filamentation is observed after 5 hrs by phase-contrast light microscopy; summary of the method: as §2

| Compound | MIC (Staphylococcus aureus [1]) [µg/mL] | MIC (Escherichia coli) [µg/mL] | MIC (Bacillus subtilis [2]) [µg/mL] | inhibition (Bacillus subtilis [3]) | inhibition [4] | MIC (Staphylococcus aureus [5]) [µg/mL] | MIC (Staphylococcus aureus [6]) [µg/mL] | INH [7] [µg/mL] | MIC (Pseudomonas aeruginosa) [µg/mL] | MIC (Streptococcus pneumoniae) [µg/mL] | MIC (Streptococcus pyogenes) [µg/mL] | INH [8] [µg/mL] | INH (Bacillus subtilis [9]) [µg/mL] |
| --- | --- | --- | --- | --- | --- | --- | --- | --- | --- | --- | --- | --- | --- |
| NC(=O)c1c(F)ccc(OCCCCn2cnc3ccccc32)c1F | 1020 (≈ 2970 µM) | 1020 (≈ 2970 µM) | 512 (≈ 1480 µM) | inactive | inactive | 1020 (≈ 2970 µM) | 512 (≈ 1480 µM) | 512 | 512 (≈ 1480 µM) | 512 (≈ 1480 µM) | 1020 (≈ 2970 µM) |  |  |
| NC(=O)c1c(F)ccc(OCc2nc3ccccc3[nH]2)c1F | 1020 (≈ 3380 µM) | 256 (≈ 844 µM) | 1020 (≈ 3380 µM) | inactive |  | 1020 (≈ 3380 µM) | 512 (≈ 1690 µM) | 128 | 256 (≈ 844 µM) | 256 (≈ 844 µM) | 1020 (≈ 3380 µM) | 512 |  |
| NC(=O)c1c(F)ccc(OCCCCn2cnc3cc([N+](=O)[O-])ccc32)c1F | 1020 (≈ 2620 µM) | 512 (≈ 1310 µM) | 64 (≈ 164 µM) | inactive | inactive | 512 (≈ 1310 µM) | 256 (≈ 656 µM) | 256 | 512 (≈ 1310 µM) | 128 (≈ 328 µM) | 256 (≈ 656 µM) | 512 |  |
| NC(=O)c1c(F)ccc(OCCCCCn2cnc3ccccc32)c1F | 512 (≈ 1420 µM) | 1020 (≈ 2850 µM) | 512 (≈ 1420 µM) | inactive | inactive | 512 (≈ 1420 µM) | 512 (≈ 1420 µM) | 512 | 512 (≈ 1420 µM) | 512 (≈ 1420 µM) | 1020 (≈ 2850 µM) |  |  |
| NC(=O)c1c(F)ccc(OC2CCCC2)c1F | 256 (≈ 1060 µM) | 128 (≈ 531 µM) | 512 (≈ 2120 µM) |  |  | 512 (≈ 2120 µM) | 256 (≈ 1060 µM) | 64 | 128 (≈ 531 µM) | 128 (≈ 531 µM) | > 128 | 256 | 256 |
| NC(=O)c1c(F)ccc(OCCn2cnc3ccccc32)c1F | 1020 (≈ 3230 µM) | 512 (≈ 1610 µM) | 1020 (≈ 3230 µM) | inactive | inactive | 1020 (≈ 3230 µM) | 512 (≈ 1610 µM) | 256 | 1020 (≈ 3230 µM) | 512 (≈ 1610 µM) | 1020 (≈ 3230 µM) |  |  |
| NC(=O)c1c(F)ccc(OCCBr)c1F | 16 (≈ 57.1 µM) | 128 (≈ 457 µM) | 16 (≈ 57.1 µM) |  |  | 32 (≈ 114 µM) | 64 (≈ 229 µM) | 32 | 128 (≈ 457 µM) | > 128 | 64 (≈ 229 µM) | 16 | 2 |
| NC(=O)c1c(F)ccc(OCCCCl)c1F | 16 (≈ 64.1 µM) | 128 (≈ 513 µM) | 32 (≈ 128 µM) |  |  | 32 (≈ 128 µM) | 32 (≈ 128 µM) | 64 | 128 (≈ 513 µM) | > 128 | 128 (≈ 513 µM) | 32 | 16 |
| CC(C)COc1ccc(F)c(C(N)=O)c1F | 32 (≈ 140 µM) | 256 (≈ 1120 µM) | 64 (≈ 279 µM) |  |  | 64 (≈ 279 µM) | 128 (≈ 558 µM) | 64 | 128 (≈ 558 µM) | 128 (≈ 558 µM) | > 128 | 16 | 32 |
| NC(=O)c1c(F)ccc(OCCCCCBr)c1F | 8 (≈ 24.8 µM) | 256 (≈ 795 µM) | 16 (≈ 49.7 µM) |  |  | 16 (≈ 49.7 µM) | 16 (≈ 49.7 µM) | 64 | 256 (≈ 795 µM) | 128 (≈ 397 µM) | 128 (≈ 397 µM) | 4 | 2 |
| CC(C)CCOc1ccc(F)c(C(N)=O)c1F | 64 (≈ 263 µM) | 128 (≈ 526 µM) | 8 (≈ 32.9 µM) |  |  | 16 (≈ 65.8 µM) | 16 (≈ 65.8 µM) | 64 | 128 (≈ 526 µM) | 128 (≈ 526 µM) | > 128 | 4 | 4 |
| NC(=O)c1c(F)ccc(OCCCCCCn2cnc3cc([N+](=O)[O-])ccc32)c1F | 1020 (≈ 2450 µM) | 512 (≈ 1220 µM) | 1020 (≈ 2450 µM) |  | inactive | 1020 (≈ 2450 µM) | 512 (≈ 1220 µM) | 256 | 512 (≈ 1220 µM) | 256 (≈ 612 µM) | 512 (≈ 1220 µM) |  | 64 |
| NC(=O)c1c(F)ccc(OCCCCCCBr)c1F | 1 (≈ 2.97 µM) | 128 (≈ 381 µM) | 1 (≈ 2.97 µM) |  |  | 2 (≈ 5.95 µM) | 2 (≈ 5.95 µM) | 64 | 128 (≈ 381 µM) | > 128 | 64 (≈ 190 µM) | 1 | 0.5 |
| CC(C)Oc1ccc(F)c(C(N)=O)c1F | 256 (≈ 1190 µM) | 256 (≈ 1190 µM) | 256 (≈ 1190 µM) |  |  | 256 (≈ 1190 µM) | 256 (≈ 1190 µM) | 64 | 128 (≈ 595 µM) | 128 (≈ 595 µM) | > 128 | 128 | 128 |
| CCOCCC(=O)COc1ccc(F)c(C(N)=O)c1F | 64 (≈ 223 µM) | 256 (≈ 891 µM) | 64 (≈ 223 µM) |  |  | 256 (≈ 891 µM) | 128 (≈ 446 µM) | 64 | 128 (≈ 446 µM) | 128 (≈ 446 µM) | > 128 | 128 | 32 |
